# From ChEMBL document CHEMBL3877244, “Synthesis and biological evaluation of new aryl-alkyl(alkenyl)-4-benzylpiperidines, novel Sigma Receptor (SR) modulators, as potential anticancer-agents” (Eur J Med Chem, 2016)
# Tests used:
# [1] = Displacement of [3H]DTG from sigma 2 receptor in rat brain homogenates without cerebellum; format: tissue-based
# [2] = Cytotoxicity against human Paca3 cells assessed as decrease in cell viability under starvation condition after 24 hrs by MTS assay; format: functional, cell-based; details: Paca3, 24 h
# Summary of the method: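 Cells starved 24 h in low-glucose medium without FCS, then treated 24 h with compound in serum-free conditions. MTS read-out, OD 490 nm, expressed as percent of untreated control. IC50 read graphically from the dose-response plot. Three independent experiments in octuplicate.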
# [3] = Cytotoxicity against human Paca3 cells assessed as decrease in cell viability using complete medium after 24 hrs by MTS assay; format: functional, cell-based; details: Paca3, 24 h
# Summary of the method: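 Cells in exponential growth, 3×10^3 per well, in medium with 10% FCS. Capan-2, PaCa3, MDA-MB 231, SUM 159 and PC3 were grown in DMEM/Ham's F12 with glutamine 2 mM and insulin 10 µg/ml. U87 was grown in EMEM and LNCaP in RPMI, each with glutamine. Compound 0.1–100 µM, continuous exposure (24 h; 48 h for the 48 h lines). MTS, OD 490 nm. IC50 read graphically. Three independent experiments in octuplicate.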
# [4] = Displacement of [3H]-DTG from sigma 2 receptor in rat liver after 120 mins by scintillation counting analysis
# Summary of the method: (§1)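 Rat liver homogenate (150 µg) incubated 120 min at room temperature with 3 nM [³H]-DTG in 50 mM Tris-HCl pH 8.0. (+)-Pentazocine 100 nM masked S1R; haloperidol 10 µM defined nonspecific binding. Ki by Cheng–Prusoff from IC50.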
# [5] = target: Sigma non-opioid intracellular receptor 1 (Cavia porcellus, UniProt Q60492); experiment: Displacement of [3H]-pentazocine from sigma 1 receptor in guinea pig brain cortical membrane after 120 mins by scintillation counting analysis; format: cell membranes
# Sequence of Sigma non-opioid intracellular receptor 1 (Cavia porcellus, UniProt Q60492) (Q60492 whole entry): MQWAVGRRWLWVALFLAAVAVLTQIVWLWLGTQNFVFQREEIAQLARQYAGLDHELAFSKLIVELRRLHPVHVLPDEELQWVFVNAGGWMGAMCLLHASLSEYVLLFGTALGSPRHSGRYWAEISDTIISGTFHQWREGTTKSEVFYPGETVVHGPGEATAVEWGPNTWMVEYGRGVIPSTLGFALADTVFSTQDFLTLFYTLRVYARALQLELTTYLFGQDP
# Summary of the method: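 Nonspecific binding defined with unlabeled (+)-pentazocine. Filtration, then scintillation counting. IC50 by nonlinear regression, converted to Ki by Cheng–Prusoff.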
# [6] = Binding affinity to sigma 2 receptor (unknown origin)
# Summary of the method: (§2)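 Rat liver homogenate (150 µg) was incubated 120 min at room temperature with 3 nM [3H]-DTG in 50 mM Tris-HCl pH 8.0, with test compound at 10^-10 to 10^-5 M (final). 100 nM (+)-pentazocine masked S1R and 10 µM haloperidol defined nonspecific binding. Filtration and scintillation counting were used. Ki came from regression IC50 via Cheng-Prusoff.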
# [7] = target: Sigma non-opioid intracellular receptor 1 (Homo sapiens, UniProt Q99720); experiment: Binding affinity to sigma 1 receptor (unknown origin)
# Sequence of Sigma non-opioid intracellular receptor 1 (Homo sapiens, UniProt Q99720) (Q99720 whole entry): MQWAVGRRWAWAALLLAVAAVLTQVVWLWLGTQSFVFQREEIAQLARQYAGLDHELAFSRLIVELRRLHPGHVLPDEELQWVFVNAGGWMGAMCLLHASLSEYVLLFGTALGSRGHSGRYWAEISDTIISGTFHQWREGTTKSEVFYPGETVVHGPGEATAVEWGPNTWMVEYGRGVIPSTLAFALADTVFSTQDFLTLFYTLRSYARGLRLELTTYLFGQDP
# [8] = Antiproliferative activity against human AsPC1 cells after 24 hrs; format: functional, cell-based; details: ASPC1, 24 h
# [9] = Antiproliferative activity against mouse Panc02 cells after 24 hrs; format: functional, cell-based; details: Panc02, 24 h
# [10] = Antiproliferative activity against human BxPC3 cells after 24 hrs; format: functional, cell-based; details: BXPC-3, 24 h
# [11] = Antiproliferative activity against human MIAPaCa2 cells after 24 hrs; format: functional, cell-based; details: MIA PaCa-2, 24 h
# [12] = Antiproliferative activity against human CFPAC cells after 24 hrs; format: functional, cell-based
# [13] = Antiproliferative activity against human PANC1 cells after 24 hrs; format: functional, cell-based; details: PANC-1, 24 h
# [14] = Displacement of [3H]-DTG from sigma 2 receptor in Sprague-Dawley rat liver membranes after 120 mins by scintillation counting analysis; format: cell membranes, Membrane; summary of the method: as §1
# [15] = Displacement of [3H]-DTG from sigma 2 receptor in rat liver membranes after 120 mins by scintillation counting analysis; format: cell membranes, Membrane; summary of the method: as §2
SMILES,Ki [4] [nM],Ki [5] [nM],also measured
Fc1ccc(-n2cc(CCCCN3CCC4(CC3)OCc3ccccc34)c3ccccc32)cc1 [SIRAMESINE],–,–,Ki [1]: 0.12 nM; IC50 [2]: 6000 nM; IC50 [3]: 45400 nM
"CC(O)(CCN1CCC(Cc2ccccc2)CC1)c1ccc2ccccc2c1 (single isomer, unassigned; (+))",81,10,–
CC(O)(CCN1CCC(Cc2ccccc2)CC1)c1ccccc1 (stereo in doubt; 2b),240,40,–
COc1ccc(C)cc1NC(=O)OC1CC2CCCC(C1)N2CCCCCCCCCCN (stereo not given),–,–,Ki [6]: 19 nM; Ki [7]: 133 nM
"CC(CCN1CCC(Cc2ccccc2)CC1)c1ccccc1 (single isomer, unassigned; (+))",8.9,2.9,–
COc1ccc(C)cc1NC(=O)OC1CC2CCCC(C1)N2CCCCCCN (stereo not given),–,–,IC50 [8]: ≤ 100000 nM; IC50 [9]: ≤ 100000 nM; IC50 [10]: ≤ 100000 nM; IC50 [11]: ≤ 100000 nM; IC50 [12]: ≤ 100000 nM; IC50 [13]: ≤ 100000 nM
"CC(CCN1CCC(Cc2ccccc2)CC1)c1ccc2ccccc2c1 (single isomer, unassigned; (-))",98,6.9,–
"CC(CCN1CCC(Cc2ccccc2)CC1)c1ccc2cc(O)ccc2c1 (single isomer, unassigned; (-))",105,13,–
"CC(O)(CCN1CCC(Cc2ccccc2)CC1)c1ccc2cc(O)ccc2c1 (single isomer, unassigned; (-))",905,62,–
CC(CCN1CCC(Cc2ccccc2)CC1)c1ccccc1 (racemic),6.5,2.1,–
CC(O)(CCN1CCC(Cc2ccccc2)CC1)c1ccccc1 (stereo in doubt; 2a),339,27,–
CC(O)(CCN1CCC(Cc2ccccc2)CC1)c1ccc2cc(O)ccc2c1 (racemic),118,27,–
CC(O)(CCN1CCC(Cc2ccccc2)CC1)c1ccc2ccccc2c1 (stereo in doubt; 1b),79,11,–
C/C(=C\CN1CCC(Cc2ccccc2)CC1)c1ccc2cc(O)ccc2c1,305,9.6,–
COc1ccc(C)cc1NC(=O)OC1CC2CCCC(C1)N2Cc1ccc(N(C)C)cc1 (stereo not given),–,–,IC50 [8]: ≤ 100000 nM; IC50 [9]: ≤ 100000 nM; IC50 [10]: ≤ 100000 nM; IC50 [11]: ≤ 100000 nM; IC50 [12]: ≤ 100000 nM; IC50 [13]: ≤ 100000 nM
C/C(=C\CN1CCC(Cc2ccccc2)CC1)c1ccccc1,47,0.7,–
CC(CCN1CCC(Cc2ccccc2)CC1)c1ccccc1 (stereo in doubt; 6b),7.9,3,–
CC(O)(CCN1CCC(Cc2ccccc2)CC1)c1ccc2ccccc2c1 (racemic),62.5,6.9,–
CC(O)(CCN1CCC(Cc2ccccc2)CC1)c1ccc2cc(O)ccc2c1 (stereo in doubt; 9a),68,70,–
CC(CCN1CCC(Cc2ccccc2)CC1)c1ccc2cc(O)ccc2c1 (stereo in doubt; 12),314,59,–
C[C@@H]1CN(CCCn2c3ccccc3c3ccccc32)C[C@H](C)N1 [RIMCAZOLE],–,–,Ki [14]: 302 nM
CC(CCN1CCC(Cc2ccccc2)CC1)c1ccc2ccccc2c1 (racemic),144,5.6,–
"CC(CCN1CCC(Cc2ccccc2)CC1)c1ccc2cc(O)ccc2c1 (single isomer, unassigned; (+))",582,35,–
CC(O)(CCN1CCC(Cc2ccccc2)CC1)c1ccccc1 (racemic),57,9.8,–
"CC(CCN1CCC(Cc2ccccc2)CC1)c1ccc2ccccc2c1 (single isomer, unassigned; (+))",26,6,–
O[C@@H](CN1C2CCC1CC(c1ccccc1)C2)c1cccc(Br)c1 (stereo not given in full),–,–,IC50 [8]: ≤ 100000 nM; IC50 [9]: ≤ 100000 nM; IC50 [10]: ≤ 100000 nM; Ki [15]: 12.3 nM; IC50 [11]: ≤ 100000 nM; IC50 [12]: ≤ 100000 nM; IC50 [13]: ≤ 100000 nM
